We go through two compounds from ChEMBL document CHEMBL1137262, “Design and synthesis of APTCs (aminopyrrolidinetricarboxylic acids): identification of a new group III metabotropic glutamate receptor selective agonist” (Bioorg Med Chem Lett, 2006).

What all share (format): functional, cell-based
Assay [1] has as its target Metabotropic glutamate receptor 6 (Rattus norvegicus, UniProt P35349). Kind of assay: Activity at rat mGluR6 receptor measured as intracellular calcium concentration in HEK293 cells. The method, boiled down:
(§1)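 HEK293 cells were transfected with the indicated receptor, seeded on polyornithine-coated plates and cultured 24 h. Fluorescence (ex 485/em 525 nm) was read every 1.5 s for 60 s after compound addition. Agonism was scored versus basal signal. Dose–response curves were fitted; means of three experiments in triplicate.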
Background: Calcium flux is commonly read through the fluorescence of an indicator in the cells.

Assay [2] deals with Metabotropic glutamate receptor 8 (Rattus norvegicus, UniProt P70579). Kind of assay: (§2) Activity at rat mGluR8 receptor measured as intracellular calcium concentration in HEK293 cells. A digest of the protocol:
as §1

For assay [3], the target named is Metabotropic glutamate receptor 8 (Rattus norvegicus) (UniProt P70579). Described as §2. To be noted: filed as partial agonist. A digest of the protocol: as §1
Assay [4] has as its target Metabotropic glutamate receptor 5 (Rattus norvegicus, UniProt P31424). The assay is described as follows: Activity at rat mGluR5 receptor measured as intracellular calcium concentration in HEK293 cells. The method, boiled down: as §1
The target in assay [5] is Metabotropic glutamate receptor 4 (Rattus norvegicus) (UniProt P31423). Kind of assay: (§3) Activity at rat mGluR4 receptor measured as intracellular calcium concentration in HEK293 cells. To be noted: filed as agonist. A digest of the protocol: as §1
The target in assay [6] is Metabotropic glutamate receptor 4 (Rattus norvegicus, UniProt P31423). The assay is described as §3. The method, boiled down: as §1
Assay [7] has as its target Metabotropic glutamate receptor 4 (Rattus norvegicus) (UniProt P31423). The assay is described as follows: Activity at rat mGluR4 receptor measured as intracellular calcium concentration in HEK293 cells relative to glutamate.
In assay [8] the target is Metabotropic glutamate receptor 2 (Rattus norvegicus, UniProt P31421). Kind of assay: Activity at rat mGluR2 receptor measured as intracellular calcium concentration in HEK293 cells. The method, boiled down:
as §1

The target in assay [9] is Metabotropic glutamate receptor 4 (Rattus norvegicus) (UniProt P31423). Kind of assay: Activity against rat mGluR4 receptor measured as intracellular calcium concentration in HEK293 cells at 450 uM. The note with it: filed as agonist.
Assay [10] deals with Metabotropic glutamate receptor 8 (Rattus norvegicus) (UniProt P70579). The assay is described as follows: Activity at rat mGluR8 receptor measured as intracellular calcium concentration in HEK293 cells relative to glutamate.
The target of assay [11] is Metabotropic glutamate receptor 1 (Rattus norvegicus, UniProt P23385). The assay is described as follows: Activity at rat mGluR1 receptor measured as intracellular calcium concentration in HEK293 cells. A digest of the protocol: as §1
Assay [12] has as its target Metabotropic glutamate receptor 7 (Rattus norvegicus, UniProt P35400). Kind of assay: Activity at rat mGluR7 receptor measured as intracellular calcium concentration in HEK293 cells. The method, boiled down:
as §1

Some results are limits rather than exact numbers.

Sequence of Metabotropic glutamate receptor 4 (Rattus norvegicus) (P31423 whole entry): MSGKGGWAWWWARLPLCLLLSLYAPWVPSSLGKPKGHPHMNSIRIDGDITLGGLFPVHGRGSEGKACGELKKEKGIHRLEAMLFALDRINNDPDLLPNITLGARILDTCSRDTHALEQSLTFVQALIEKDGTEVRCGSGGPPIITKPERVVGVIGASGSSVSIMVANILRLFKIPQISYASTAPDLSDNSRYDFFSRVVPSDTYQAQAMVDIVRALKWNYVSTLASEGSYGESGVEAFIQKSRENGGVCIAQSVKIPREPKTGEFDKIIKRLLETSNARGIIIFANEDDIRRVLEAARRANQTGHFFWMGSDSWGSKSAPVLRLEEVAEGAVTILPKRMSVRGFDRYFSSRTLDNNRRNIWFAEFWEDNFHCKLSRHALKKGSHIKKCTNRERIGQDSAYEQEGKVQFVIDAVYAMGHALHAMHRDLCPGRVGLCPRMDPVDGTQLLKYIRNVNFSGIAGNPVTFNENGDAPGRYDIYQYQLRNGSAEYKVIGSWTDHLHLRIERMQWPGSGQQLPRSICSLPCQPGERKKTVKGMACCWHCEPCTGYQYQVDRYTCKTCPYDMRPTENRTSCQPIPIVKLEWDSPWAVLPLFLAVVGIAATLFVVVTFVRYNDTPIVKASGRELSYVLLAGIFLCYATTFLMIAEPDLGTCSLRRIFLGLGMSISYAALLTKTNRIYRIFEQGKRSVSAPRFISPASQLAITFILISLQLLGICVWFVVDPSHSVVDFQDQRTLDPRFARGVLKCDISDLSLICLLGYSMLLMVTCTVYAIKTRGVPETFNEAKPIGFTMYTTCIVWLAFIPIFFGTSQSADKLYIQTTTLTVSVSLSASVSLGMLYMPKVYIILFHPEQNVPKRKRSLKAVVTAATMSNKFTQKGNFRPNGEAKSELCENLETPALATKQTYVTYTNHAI
Sequence of Metabotropic glutamate receptor 5 (P31424 whole entry): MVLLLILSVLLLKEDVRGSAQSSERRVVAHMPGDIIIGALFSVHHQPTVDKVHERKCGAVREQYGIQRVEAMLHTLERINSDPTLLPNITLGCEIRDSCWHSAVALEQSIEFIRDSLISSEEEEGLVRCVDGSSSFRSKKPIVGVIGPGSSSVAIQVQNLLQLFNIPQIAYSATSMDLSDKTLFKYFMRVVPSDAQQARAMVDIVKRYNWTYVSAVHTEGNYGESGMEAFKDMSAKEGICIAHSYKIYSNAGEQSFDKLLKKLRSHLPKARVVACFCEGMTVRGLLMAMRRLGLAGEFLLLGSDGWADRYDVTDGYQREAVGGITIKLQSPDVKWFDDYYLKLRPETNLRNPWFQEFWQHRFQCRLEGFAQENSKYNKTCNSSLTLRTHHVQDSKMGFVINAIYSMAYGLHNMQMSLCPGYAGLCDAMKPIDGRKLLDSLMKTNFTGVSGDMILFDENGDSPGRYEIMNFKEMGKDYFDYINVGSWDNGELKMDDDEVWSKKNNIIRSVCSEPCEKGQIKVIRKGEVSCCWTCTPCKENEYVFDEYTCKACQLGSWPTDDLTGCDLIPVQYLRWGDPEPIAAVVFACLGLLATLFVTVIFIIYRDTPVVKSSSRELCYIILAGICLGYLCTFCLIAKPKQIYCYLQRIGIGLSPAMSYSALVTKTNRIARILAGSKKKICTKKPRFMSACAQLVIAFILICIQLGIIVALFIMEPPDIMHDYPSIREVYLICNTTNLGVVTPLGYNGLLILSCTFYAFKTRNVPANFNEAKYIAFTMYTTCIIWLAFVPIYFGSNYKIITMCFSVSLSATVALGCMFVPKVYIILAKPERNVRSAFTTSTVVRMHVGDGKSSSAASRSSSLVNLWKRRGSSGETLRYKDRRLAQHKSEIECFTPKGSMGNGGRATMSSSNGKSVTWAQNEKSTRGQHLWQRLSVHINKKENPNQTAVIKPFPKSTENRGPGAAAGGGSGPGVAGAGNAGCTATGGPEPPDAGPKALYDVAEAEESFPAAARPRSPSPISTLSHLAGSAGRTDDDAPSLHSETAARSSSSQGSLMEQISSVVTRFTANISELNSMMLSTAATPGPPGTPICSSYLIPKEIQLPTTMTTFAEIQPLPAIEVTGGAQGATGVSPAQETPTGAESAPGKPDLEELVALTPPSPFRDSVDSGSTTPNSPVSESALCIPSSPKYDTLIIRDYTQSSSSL
Sequence of Metabotropic glutamate receptor 6 (P35349 whole entry): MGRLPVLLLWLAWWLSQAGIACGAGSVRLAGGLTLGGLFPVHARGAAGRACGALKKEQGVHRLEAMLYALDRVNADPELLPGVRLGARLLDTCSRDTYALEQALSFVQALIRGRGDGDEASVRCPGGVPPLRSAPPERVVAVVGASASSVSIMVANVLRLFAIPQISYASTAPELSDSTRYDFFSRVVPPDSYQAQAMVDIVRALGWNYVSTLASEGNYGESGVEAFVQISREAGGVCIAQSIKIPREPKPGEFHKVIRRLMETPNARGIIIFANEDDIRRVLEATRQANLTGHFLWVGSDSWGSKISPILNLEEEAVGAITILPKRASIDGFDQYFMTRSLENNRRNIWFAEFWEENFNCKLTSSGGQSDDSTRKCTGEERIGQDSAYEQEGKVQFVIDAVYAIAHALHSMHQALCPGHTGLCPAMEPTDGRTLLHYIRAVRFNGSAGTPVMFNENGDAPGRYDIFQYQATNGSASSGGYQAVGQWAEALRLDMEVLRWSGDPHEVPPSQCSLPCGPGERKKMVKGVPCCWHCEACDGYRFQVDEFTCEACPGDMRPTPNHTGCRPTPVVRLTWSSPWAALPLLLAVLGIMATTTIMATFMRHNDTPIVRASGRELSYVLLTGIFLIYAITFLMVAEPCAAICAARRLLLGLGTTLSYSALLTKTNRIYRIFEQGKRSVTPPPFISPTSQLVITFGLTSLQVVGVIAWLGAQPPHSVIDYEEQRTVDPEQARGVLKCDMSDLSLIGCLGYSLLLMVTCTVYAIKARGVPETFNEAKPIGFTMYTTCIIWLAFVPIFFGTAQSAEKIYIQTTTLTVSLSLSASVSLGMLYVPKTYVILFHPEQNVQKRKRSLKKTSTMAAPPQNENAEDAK
Sequence of Metabotropic glutamate receptor 4 (P31423 whole entry): as the sequence (P31423 whole entry) above
Sequence of Metabotropic glutamate receptor 8 (P70579 whole entry): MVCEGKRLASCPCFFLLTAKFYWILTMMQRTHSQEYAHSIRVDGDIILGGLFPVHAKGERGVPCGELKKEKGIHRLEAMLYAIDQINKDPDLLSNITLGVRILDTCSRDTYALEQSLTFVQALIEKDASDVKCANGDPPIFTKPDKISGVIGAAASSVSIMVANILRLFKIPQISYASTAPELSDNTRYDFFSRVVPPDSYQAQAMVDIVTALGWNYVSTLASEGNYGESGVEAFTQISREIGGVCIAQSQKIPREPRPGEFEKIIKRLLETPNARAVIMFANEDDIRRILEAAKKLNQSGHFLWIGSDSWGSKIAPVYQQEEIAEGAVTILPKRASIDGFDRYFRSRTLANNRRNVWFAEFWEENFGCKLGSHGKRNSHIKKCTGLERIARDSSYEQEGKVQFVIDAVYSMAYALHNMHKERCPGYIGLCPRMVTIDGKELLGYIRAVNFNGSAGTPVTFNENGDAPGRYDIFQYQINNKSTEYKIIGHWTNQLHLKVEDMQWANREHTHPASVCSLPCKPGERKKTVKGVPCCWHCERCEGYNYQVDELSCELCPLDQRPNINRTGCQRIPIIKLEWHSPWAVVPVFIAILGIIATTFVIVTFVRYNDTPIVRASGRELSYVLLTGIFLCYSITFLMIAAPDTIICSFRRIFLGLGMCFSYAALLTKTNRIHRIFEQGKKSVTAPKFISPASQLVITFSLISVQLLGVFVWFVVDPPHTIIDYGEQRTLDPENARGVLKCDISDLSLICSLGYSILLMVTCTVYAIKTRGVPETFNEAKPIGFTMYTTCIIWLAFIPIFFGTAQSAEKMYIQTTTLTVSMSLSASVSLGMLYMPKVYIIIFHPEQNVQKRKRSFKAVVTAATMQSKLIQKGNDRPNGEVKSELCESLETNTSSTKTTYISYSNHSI
Sequence of Metabotropic glutamate receptor 8 (Rattus norvegicus) (P70579 whole entry): as above
Sequence of Metabotropic glutamate receptor 2 (P31421 whole entry): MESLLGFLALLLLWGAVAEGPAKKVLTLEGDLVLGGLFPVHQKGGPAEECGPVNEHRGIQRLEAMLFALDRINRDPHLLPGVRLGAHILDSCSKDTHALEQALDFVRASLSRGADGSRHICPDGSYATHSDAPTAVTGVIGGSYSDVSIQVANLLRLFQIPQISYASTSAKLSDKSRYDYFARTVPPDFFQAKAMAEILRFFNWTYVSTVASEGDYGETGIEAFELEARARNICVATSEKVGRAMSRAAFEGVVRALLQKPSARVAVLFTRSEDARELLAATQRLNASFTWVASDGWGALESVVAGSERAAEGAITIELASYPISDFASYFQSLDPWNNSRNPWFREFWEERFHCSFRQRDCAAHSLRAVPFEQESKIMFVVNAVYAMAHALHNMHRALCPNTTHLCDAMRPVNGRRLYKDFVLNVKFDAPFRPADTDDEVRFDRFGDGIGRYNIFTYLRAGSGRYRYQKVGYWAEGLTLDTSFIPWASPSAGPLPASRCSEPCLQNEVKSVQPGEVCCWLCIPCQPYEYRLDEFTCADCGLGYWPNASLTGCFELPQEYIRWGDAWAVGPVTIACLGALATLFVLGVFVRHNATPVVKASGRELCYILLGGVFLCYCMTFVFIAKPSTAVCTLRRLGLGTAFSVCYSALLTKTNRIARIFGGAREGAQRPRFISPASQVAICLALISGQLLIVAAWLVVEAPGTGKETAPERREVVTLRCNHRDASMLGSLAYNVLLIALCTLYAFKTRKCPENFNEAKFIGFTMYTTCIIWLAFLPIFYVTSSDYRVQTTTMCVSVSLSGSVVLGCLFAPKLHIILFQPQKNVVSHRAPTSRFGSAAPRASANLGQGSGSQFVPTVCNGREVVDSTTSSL

With `N[C@@]1(C(=O)O)C[C@@H](C(=O)O)N(C(=O)/C=C/C(=O)O)C1`, the 50% effective concentration (EC50) – broadly, the midpoint of the concentration-response curve – in assay [1] was 378 µM; in [2], 56.2 µM; in assay [4], more than 5000 µM; in [6] it was 48.3 µM; in [8] it was more than 5000 µM; in assay [11] it was more than 5000 µM. Also, the Activity entry is “Partial agonist” in assay [3], “Agonist” in assay [5] and “Agonist” in assay [9]. Also, the Emax (usually the size of the effect at its maximum, as opposed to the concentration needed) in assay [7] came to 75%; in assay [10], 36%.

Regarding `N[C@@]1(C(=O)O)C[C@H](C(=O)O)[C@H](C(=O)O)C1`, the concentration giving a half-maximal response (EC50) is 18.4 µM in [1]; 10.1 µM in assay [2]; more than 1000 µM in [4]; 7.2 µM in [6]; 1200 µM in assay [12]; more than 1000 µM in [8].
